{"source": "ChEMBL document CHEMBL1154191", "about": "“Evaluation of spirocyclic 3-(3-fluoropropyl)-2-benzofurans as sigma1 receptor ligands for neuroimaging with positron emission tomography” (J Med Chem, 2009)", "key": {"Mus musculus [1]": {"test_system": "Mus musculus", "experiment": "Plasma concentration in CD1 mouse assessed per gram of wet tissue at 400 to 600 kBq, iv after 60 mins post-injection by gamma counting in presence of 1 mg/kg, ip sigma 1/sigma 2 receptor antagonist haloperidol treated before compound addition", "type": "organism-based", "design": "route intravenous", "details": "in vivo, 1 h", "in_short": "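Female CD-1 mice, fasted 24 h. […] Blood sampled and mice killed at 60 min pi. Samples weighed, γ-counted, %ID/g calculated. Compared with controls by two-tailed independent Student's t test.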"}, "Heart [2]": {"test_system": "Heart", "experiment": "Biodistribution in CD1 mouse heart assessed per gram of wet tissue at 400 to 600 kBq, iv after 60 mins post-injection by gamma counting", "type": "ADME, organism-based", "details": "in vivo, 1 h", "in_short": "(§1)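 Female CD-1 mice (~8-12 weeks, 20-28 g) were fasted 24 h with free water. Conscious mice got 400-600 kBq [¹⁸F] tracer in saline by tail vein. At 5, 30, 60 or 120 min (n=4-5 per time) they were anesthetized, blood and urine sampled, then killed by cervical dislocation. Organs were weighed and γ-counted, giving % ID/g wet tissue.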"}, "Pancreas [3]": {"test_system": "Pancreas", "experiment": "Biodistribution in CD1 mouse pancreas assessed per gram of wet tissue at 400 to 600 kBq, iv after 120 mins post-injection by gamma counting", "type": "ADME, organism-based", "details": "in vivo, 2 h", "in_short": "(§2)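 Female CD-1 mice (~8-12 weeks, 20-28 g), habituated ≥48 h and fasted 24 h with water available. The [18F] tracer (>150 GBq/μmol at end of synthesis) was given in 200 μL saline into the tail vein of conscious animals. At each time point, n=4-5, mice were anaesthetised, blood and urine sampled, then killed by cervical dislocation. Organs were weighed and γ-counted, and values calculated as % ID/g wet tissue.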"}, "Intestine": {"test_system": "Intestine", "experiment": "Biodistribution in CD1 mouse intestine assessed per gram of wet tissue at 400 to 600 kBq, iv after 60 mins post-injection by gamma counting", "type": "ADME, organism-based", "details": "in vivo, 1 h", "in_short": "as §1"}, "Heart [4]": {"test_system": "Heart", "experiment": "Biodistribution in CD1 mouse heart assessed per gram of wet tissue at 400 to 600 kBq, iv after 120 mins post-injection by gamma counting", "type": "ADME, organism-based", "details": "in vivo, 2 h", "in_short": "as §1"}, "Blood [5]": {"test_system": "Blood", "experiment": "Biodistribution in CD1 mouse blood assessed per gram of wet tissue at 400 to 600 kBq, iv after 5 mins post-injection by gamma counting", "type": "ADME, organism-based", "details": "in vivo", "in_short": "as §1"}, "Blood [6]": {"test_system": "Blood", "experiment": "Biodistribution in CD1 mouse blood assessed per gram of wet tissue at 400 to 600 kBq, iv after 60 mins post-injection by gamma counting in presence of 1 mg/kg, ip sigma 1/sigma 2 receptor antagonist haloperidol treated before compound addition", "type": "organism-based", "design": "dose 1 mg/kg, route intravenous", "details": "in vivo, 1 h", "in_short": "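Blocking arm in fasted female CD-1 mice (n=5). […] Animals were killed at 60 min post-injection, and organs were weighed and γ-counted as % ID/g wet tissue. Percent change was taken against the 60 min control group, with two-tailed unpaired Student's t test.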"}, "Lung [7]": {"test_system": "Lung", "experiment": "Biodistribution in CD1 mouse lung assessed per gram of wet tissue at 400 to 600 kBq, iv after 60 mins post-injection by gamma counting in presence of 1 mg/kg, ip sigma 1/sigma 2 receptor antagonist haloperidol treated before compound addition", "type": "organism-based", "design": "route intravenous", "details": "in vivo, 1 h", "in_short": "(§3)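 They were killed at 60 min pi, and organs were weighed and γ-counted as % ID/g wet tissue. Comparison with controls used Student's t test (independent, two-tailed).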"}, "[8]": {"experiment": "Biodistribution in CD1 mouse adrenal gland assessed per gram of wet tissue at 400 to 600 kBq, iv after 5 mins post-injection by gamma counting", "type": "ADME, organism-based", "details": "in vivo", "in_short": "as §1"}, "Lung [9]": {"test_system": "Lung", "experiment": "Biodistribution in CD1 mouse lung assessed per gram of wet tissue at 400 to 600 kBq, iv after 30 mins post-injection by gamma counting", "type": "ADME, organism-based", "details": "in vivo, 0.5 h", "in_short": "as §2"}, "Kidney [10]": {"test_system": "Kidney", "experiment": "Biodistribution in CD1 mouse kidney assessed per gram of wet tissue at 400 to 600 kBq, iv after 120 mins post-injection by gamma counting", "type": "ADME, organism-based", "details": "in vivo, 2 h", "in_short": "as §1"}, "Spleen": {"test_system": "Spleen", "experiment": "Biodistribution in CD1 mouse spleen assessed per gram of wet tissue at 400 to 600 kBq, iv after 60 mins post-injection by gamma counting", "type": "ADME, organism-based", "details": "in vivo, 1 h", "in_short": "as §2"}, "[11]": {"experiment": "Drug uptake in CD1 mouse thymus at 400 to 600 kBq, iv after 120 mins post-injection by gamma counting relative to initial uptake", "type": "ADME, organism-based", "details": "in vivo, 2 h", "in_short": "(§4)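 Organ % ID/g was measured by γ-counting after tail-vein injection of 400-600 kBq [18F] tracer in saline to fasted female CD-1 mice (n=4-5 per time). The 120 min pi value is expressed relative to the initial (5 min pi) uptake.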"}, "Muscle tissue [12]": {"test_system": "Muscle tissue", "experiment": "Biodistribution in CD1 mouse muscle assessed per gram of wet tissue at 400 to 600 kBq, iv after 120 mins post-injection by gamma counting", "type": "ADME, organism-based", "details": "in vivo, 2 h", "in_short": "as §2"}, "[13]": {"experiment": "N-octanol-phosphate buffer distribution coefficient, log D in three buffered solution by shake flask method", "type": "physicochemical", "in_short": "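[18F]-labelled tracer partitioned between n-octanol and Sorensen's phosphate buffer (50 mM, pH 7.2), Dulbecco's PBS (pH 7.2) or TRIS-HCl (30 mM, pH 7.2). Conventional shake-flask method, multiple distribution in duplicates, n = 50 in total.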"}, "Pancreas [14]": {"test_system": "Pancreas", "experiment": "Biodistribution in CD1 mouse pancreas assessed per gram of wet tissue at 400 to 600 kBq, iv after 60 mins post-injection by gamma counting", "type": "ADME, organism-based", "details": "in vivo, 1 h", "in_short": "as §2"}, "Stomach [15]": {"test_system": "Stomach", "experiment": "Biodistribution in CD1 mouse stomach assessed per gram of wet tissue at 400 to 600 kBq, iv after 5 mins post-injection by gamma counting", "type": "ADME, organism-based", "details": "in vivo", "in_short": "as §2"}, "Kidney [16]": {"test_system": "Kidney", "experiment": "Biodistribution in CD1 mouse kidney assessed per gram of wet tissue at 400 to 600 kBq, iv after 30 mins post-injection by gamma counting", "type": "ADME, organism-based", "details": "in vivo, 0.5 h", "in_short": "as §1"}, "Cerebellum": {"test_system": "Cerebellum", "experiment": "Biodistribution in CD1 mouse cerebellum assessed per gram of wet tissue at 400 to 600 kBq, iv after 60 mins post-injection by gamma counting", "type": "ADME, organism-based", "details": "in vivo, 1 h", "in_short": "as §1"}, "Pancreas [17]": {"test_system": "Pancreas", "experiment": "Drug uptake in CD1 mouse pancreas at 400 to 600 kBq, iv after 120 mins post-injection by gamma counting relative to initial uptake", "type": "ADME, organism-based", "details": "in vivo, 2 h", "in_short": "as §4"}, "Femur": {"test_system": "Femur", "experiment": "Biodistribution in CD1 mouse femur assessed per gram of wet tissue at 400 to 600 kBq, iv after 120 mins post-injection by gamma counting", "type": "ADME, organism-based", "details": "in vivo, 2 h", "in_short": "as §1"}, "Heart [18]": {"test_system": "Heart", "experiment": "Biodistribution in CD1 mouse heart assessed per gram of wet tissue at 400 to 600 kBq, iv after 5 mins post-injection by gamma counting", "type": "ADME, organism-based", "details": "in vivo", "in_short": "as §1"}, "Mus musculus [19]": {"test_system": "Mus musculus", "experiment": "Plasma concentration in CD1 mouse assessed per gram of wet tissue at 400 to 600 kBq, iv after 120 mins post-injection by gamma counting", "type": "ADME, organism-based", "details": "in vivo, 2 h", "in_short": "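Female CD-1 mice (~8-12 weeks, 20-28 g), fasted 24 h with free access to water. 400-600 kBq [18F] tracer in 200 μL saline given by tail vein to conscious mice. At 5, 30, 60 or 120 min pi (n=4-5 per time) mice anaesthetised, blood taken, then euthanised. Samples weighed, γ-counted, %ID/g wet tissue calculated.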"}, "Stomach [20]": {"test_system": "Stomach", "experiment": "Biodistribution in CD1 mouse stomach assessed per gram of wet tissue at 400 to 600 kBq, iv after 30 mins post-injection by gamma counting", "type": "ADME, organism-based", "details": "in vivo, 0.5 h", "in_short": "as §2"}, "[21]": {"experiment": "Biodistribution in CD1 mouse urine assessed as per gram of wet bladder at 400 to 600 kBq, iv after 30 mins post-injection by gamma counting", "type": "ADME, organism-based", "details": "in vivo, 0.5 h", "in_short": "as §2"}, "Muscle tissue [22]": {"test_system": "Muscle tissue", "experiment": "Biodistribution in CD1 mouse muscle assessed per gram of wet tissue at 400 to 600 kBq, iv after 60 mins post-injection by gamma counting in presence of 1 mg/kg, ip sigma 1/sigma 2 receptor antagonist haloperidol treated before compound addition", "type": "organism-based", "design": "route intravenous", "details": "in vivo, 1 h", "in_short": "as §3"}}}
{"smiles": "[18F]CCCC1OC2(CCN(Cc3ccccc3)CC2)c2ccccc21", "note": "(stereo unspecified)", "values": [{"measurement": "Drug uptake", "setting": "Mus musculus [1]", "value": 0.63, "unit": "%ID"}, {"measurement": "Drug uptake", "setting": "Heart [2]", "value": 2.46, "unit": "%ID"}, {"measurement": "Drug uptake", "setting": "Pancreas [3]", "value": 10.5, "unit": "%ID"}, {"measurement": "Drug uptake", "setting": "Intestine", "value": 6.59, "unit": "%ID"}, {"measurement": "Drug uptake", "setting": "Heart [4]", "value": 1.52, "unit": "%ID"}, {"measurement": "Drug uptake", "setting": "Blood [5]", "value": 1.44, "unit": "%ID"}, {"measurement": "Drug uptake", "setting": "Blood [6]", "value": 0.56, "unit": "%ID"}, {"measurement": "Drug uptake", "setting": "Lung [7]", "value": 2.11, "unit": "%ID"}, {"measurement": "Drug uptake", "setting": "[8]", "value": 10.6, "unit": "%ID"}, {"measurement": "Drug uptake", "setting": "Lung [9]", "value": 7.01, "unit": "%ID"}, {"measurement": "Drug uptake", "setting": "Kidney [10]", "value": 3.68, "unit": "%ID"}, {"measurement": "Drug uptake", "setting": "Spleen", "value": 5.56, "unit": "%ID"}, {"measurement": "Drug uptake", "setting": "[11]", "value": "> 70", "unit": "%"}, {"measurement": "Drug uptake", "setting": "Muscle tissue [12]", "value": 0.97, "unit": "%ID"}, {"measurement": "logD", "setting": "[13]", "value": 3.03}, {"measurement": "Drug uptake", "setting": "Pancreas [14]", "value": 8.92, "unit": "%ID"}, {"measurement": "Drug uptake", "setting": "Stomach [15]", "value": 3.39, "unit": "%ID"}, {"measurement": "Drug uptake", "setting": "Kidney [16]", "value": 7.49, "unit": "%ID"}, {"measurement": "Drug uptake", "setting": "Cerebellum", "value": 2.99, "unit": "%ID"}, {"measurement": "Drug uptake", "setting": "Pancreas [17]", "value": "> 70", "unit": "%"}, {"measurement": "Drug uptake", "setting": "Femur", "value": 6.64, "unit": "%ID"}, {"measurement": "Drug uptake", "setting": "Heart [18]", "value": 6.52, "unit": "%ID"}, {"measurement": "Drug uptake", "setting": "Mus musculus [19]", "value": 0.44, "unit": "%ID"}, {"measurement": "Drug uptake", "setting": "Stomach [20]", "value": 5.13, "unit": "%ID"}, {"measurement": "Drug uptake", "setting": "[21]", "value": 24.3, "unit": "%ID"}, {"measurement": "Drug uptake", "setting": "Muscle tissue [22]", "value": 0.9, "unit": "%ID"}]}
